Data set [1] concerns LNCaP. The experiment in a line: Antiproliferative activity against human LNCAP cells assessed as T/C value at 3.2 x 10^-2 uM incubated for 96 hrs by propidium iodide based 2D monolayer assay. Type of data set: functional. An outline of the steps: (§1)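 Cells were kept in RPMI 1640 with 25 mM HEPES, 10% FCS and gentamicin at 37 °C under 5% CO2, and plated at 4,000-20,000 cells/well. After 24 h recovery, compound in medium or medium alone (control wells) was added at 10 half-log concentrations from 0.0032 to 100 µM, in triplicate, with at most 0.3% DMSO. After 96 h, wells were PBS-washed, stained with 7 µg/ml PI and 0.1% Triton X-100, and fluorescence read at 530/620 nm. IC50 came from a 4-parameter fit, geometric mean.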

Data set [2] deals with VCaP. The experiment in a line: Antiproliferative activity against human VCaP cells assessed as T/C value at 1 x 10^-1 uM incubated for 96 hrs by propidium iodide based 2D monolayer assay. Type of data set: functional. An outline of the steps: as §1
In data set [3] the test system is CWR22R. The data set is described as follows: Antiproliferative activity against human 22Rv1 cells assessed as T/C value at 1 x 10^-2 uM incubated for 96 hrs by propidium iodide based 2D monolayer assay. The data set is classed as functional. An outline of the steps:
as §1

In data set [4] the test system is LNCaP. The data set is described as follows: Antiproliferative activity against human LNCAP cells assessed as T/C value at 3.2 x 10^-1 uM incubated for 96 hrs by propidium iodide based 2D monolayer assay. The data set is classed as functional. An outline of the steps:
as §1

For data set [5], the system named is VCaP. The experiment in a line: Antiproliferative activity against human VCaP cells assessed as T/C value at 1 x 10^1 uM incubated for 96 hrs by propidium iodide based 2D monolayer assay. The data set is classed as functional. An outline of the steps: as §1
Data set [6] concerns DU-145. The data set is described as follows: Antiproliferative activity against human DU145 cells assessed as T/C value at 1 x 10^1 uM incubated for 96 hrs by propidium iodide based 2D monolayer assay. The data set is classed as functional. An outline of the steps:
(§2)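 After 24 h recovery, compound in medium or medium alone (control wells) was added at 10 half-log concentrations from 0.0032 to 100 µM, in triplicate, with at most 0.3% DMSO. After 96 h, wells were PBS-washed, stained with 7 µg/ml PI and 0.1% Triton X-100, and fluorescence read at 530/620 nm. IC50 came from a 4-parameter fit, geometric mean.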

Data set [7] has as its system DU-145. The experiment in a line: Antiproliferative activity against human DU145 cells assessed as T/C value at 3.2 x 10^1 uM incubated for 96 hrs by propidium iodide based 2D monolayer assay. The data set is classed as functional. An outline of the steps:
as §1

The test system of data set [8] is LNCaP. The data set is described as follows: Antiproliferative activity against human LNCAP cells assessed as T/C value at 1 x 10^-1 uM incubated for 96 hrs by propidium iodide based 2D monolayer assay. Type of data set: functional. An outline of the steps:
as §1

The test system of data set [9] is LNCaP. The experiment in a line: Antiproliferative activity against human LNCAP cells assessed as reduction in cell growth incubated for 96 hrs by propidium iodide based 2D monolayer assay. The data set is classed as functional. An outline of the steps: as §2
Data set [10] has as its system CWR22R. The data set is described as follows: Antiproliferative activity against human 22Rv1 cells assessed as T/C value at 3.2 x 10^-2 uM incubated for 96 hrs by propidium iodide based 2D monolayer assay. Type of data set: functional. An outline of the steps: as §1
Data set [11] has as its system LNCaP. The experiment in a line: Antiproliferative activity against human LNCAP cells assessed as T/C value at 3.2 x 10^1 uM incubated for 96 hrs by propidium iodide based 2D monolayer assay. Type of data set: functional. An outline of the steps:
as §1

For data set [12], the system named is CWR22R. The experiment in a line: Antiproliferative activity against human 22Rv1 cells assessed as T/C value at 3.2 x 10^-3 uM incubated for 96 hrs by propidium iodide based 2D monolayer assay. The data set is classed as functional. An outline of the steps:
as §1

The target in data set [13] is hERG (KCNH2) (Homo sapiens, UniProt Q12809). The data set is described as follows: Inhibition of human ERG expressed in CHO cells at 25 uM by whole-cell voltage-clamp analysis relative to control. The data set is classed as cell-based. To be noted: CHO cells expressing human ERG. An outline of the steps: (§3)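 CHO cells expressing hERG were held in Dulbecco's PBS with Ca/Mg, pH 7–7.2, at room temperature. Tail currents were recorded by automated whole-cell voltage clamp after 300 s exposure. […] Quinidine served as positive control and 0.25% DMSO buffer as negative control.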

Data set [14] in a line: Metabolic stability in liver microsomes (unknown origin) assessed as intrinsic clearance per mg of protein at 3 uM measured upto 45 mins in presence of NADPH by LC-MS/MS analysis. The data set is classed as ADME, Microsome. Conditions: read-out: CLH. An outline of the steps:
(§4)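 Pooled liver microsomes at 0.5 mg/mL protein in 0.1 M phosphate buffer pH 7.4 were incubated with 3 μM compound (0.25% DMSO) at 37 °C. Reactions were started with 1 mM NADPH and sampled at 0, 5, 15, 30 and 45 min. A minus-NADPH control ran for 45 min. Reactions were quenched in methanol and analysed by LC-MS/MS to give CLint and t1/2.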
In general terms: Liver microsomes are a subcellular fraction often used to study metabolism.

The target of data set [15] is Voltage-gated inwardly rectifying potassium channel KCNH2 (Homo sapiens, UniProt Q12809). The experiment in a line: Inhibition of human ERG expressed in CHO cells by whole-cell voltage-clamp analysis. Type of data set: cell-based. An outline of the steps: as §3
Data set [16] in a line: Protein binding in plasma (unknown origin) at 5 uM by LC-MS/MS analysis. Conditions: read-out: PPB (converted). The data set is classed as ADME, cell-free. An outline of the steps: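 Compound at 5 μM final in 100% plasma was dialysed against pH 7.4 buffer by equilibrium dialysis at 37 °C. Both sides were quantified by LC-MS/MS, unbound fraction was calculated, and results are given as % bound from duplicate experiments.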

Data set [17] in a line: Metabolic stability in liver microsomes (unknown origin) assessed as half life at 3 uM measured upto 45 mins in presence of NADPH by LC-MS/MS analysis. Type of data set: ADME, Microsome. An outline of the steps:
as §4

Some results are limits rather than exact numbers.

Chain of Voltage-gated inwardly rectifying potassium channel KCNH2 (Q12809 whole entry): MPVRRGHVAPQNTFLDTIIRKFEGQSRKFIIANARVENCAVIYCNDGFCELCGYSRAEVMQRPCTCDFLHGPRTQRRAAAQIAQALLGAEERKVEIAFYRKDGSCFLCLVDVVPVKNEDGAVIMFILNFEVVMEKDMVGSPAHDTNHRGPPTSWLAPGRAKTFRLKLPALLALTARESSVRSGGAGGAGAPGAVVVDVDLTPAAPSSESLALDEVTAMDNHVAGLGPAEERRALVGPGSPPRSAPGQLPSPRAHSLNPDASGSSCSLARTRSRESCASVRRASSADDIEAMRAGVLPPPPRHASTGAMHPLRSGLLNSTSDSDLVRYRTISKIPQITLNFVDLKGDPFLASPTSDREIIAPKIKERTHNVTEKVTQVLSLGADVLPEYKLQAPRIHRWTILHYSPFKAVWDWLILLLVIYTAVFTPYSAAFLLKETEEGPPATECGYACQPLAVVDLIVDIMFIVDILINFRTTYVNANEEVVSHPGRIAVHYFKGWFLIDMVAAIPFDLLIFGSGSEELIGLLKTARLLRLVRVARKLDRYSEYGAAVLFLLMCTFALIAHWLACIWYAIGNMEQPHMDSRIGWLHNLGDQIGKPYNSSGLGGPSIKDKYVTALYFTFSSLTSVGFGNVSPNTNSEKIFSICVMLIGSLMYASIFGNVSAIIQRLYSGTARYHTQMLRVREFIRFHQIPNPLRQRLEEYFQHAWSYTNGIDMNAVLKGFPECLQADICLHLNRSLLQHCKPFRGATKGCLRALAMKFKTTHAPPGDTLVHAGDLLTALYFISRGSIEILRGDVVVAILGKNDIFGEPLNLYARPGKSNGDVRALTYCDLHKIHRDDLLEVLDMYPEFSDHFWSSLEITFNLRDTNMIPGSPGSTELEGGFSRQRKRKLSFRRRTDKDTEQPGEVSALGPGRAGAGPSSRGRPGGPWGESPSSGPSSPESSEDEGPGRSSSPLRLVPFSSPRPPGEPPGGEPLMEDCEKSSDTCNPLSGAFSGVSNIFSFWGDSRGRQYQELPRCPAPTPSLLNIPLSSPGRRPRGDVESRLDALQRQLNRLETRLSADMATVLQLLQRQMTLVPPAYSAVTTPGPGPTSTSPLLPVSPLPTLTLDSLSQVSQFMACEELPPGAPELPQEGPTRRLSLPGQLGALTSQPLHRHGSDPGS
Chain of hERG (KCNH2) (Q12809 whole entry): as above

By IC50 is commonly meant the concentration at which inhibition is half-maximal. What is called IC70 is the concentration needed for an effect of 70%. Turning to `CC1(C)C(=O)N(c2ccc(C#N)cc2C(F)(F)F)C(=S)N1c1cccc(S(F)(F)(F)(F)F)c1`, the T/C in [1] is 103%; in data set [2], 88%; in data set [3], 104%; in data set [4] it was 85%; in data set [5] it was 59%; in [6], 96%. In addition, the T/C in data set [7] is on record as 87%; in data set [8], 94%; in data set [10], 107%; in data set [11], 32%; in data set [12] it was 104%. The IC50 in data set [9] amounted to 4.1 µM. Also, the IC70 in [9] is 19.9 µM.

With `CC1(C)C(=O)N(c2ccc(C#N)cc2C(F)(F)F)C(=S)N1c1ccc(S(F)(F)(F)(F)F)cc1`, the T/C in [1] is recorded as 78%; in data set [2] it was 103%; in [3] it was 104%; in [4], 82%; in [5], 59%; in data set [6], 53%. For the same molecule, the T/C in data set [7] was 37%; in data set [8], 77%; in data set [10], 104%; in data set [11] it was 10%; in data set [12] it was 106%. Moreover, the IC50 in data set [9] was 3 µM. In addition, the IC70 in data set [9] was 5.34 µM.

For `CC1(C)C(=O)N(c2cccc(S(F)(F)(F)(F)F)c2)C(=S)N1c1cccc(C(F)(F)F)c1`, the T/C in [1] is reported as 73%; in data set [2] it was 80%; in [3], 96%; in data set [4] it was 80%; in data set [5] it was 74%; in data set [6], 83%. Further, the T/C is given as 85% in data set [7]; 91% in [8]; 96% in [10]; 33% in data set [11]; 94% in data set [12]. The IC50 in data set [9] was determined as 3.4 µM. In addition, in [9], the IC70 is 4.31 µM.

As to `CC(O)(CSc1cc(C(F)(F)F)cc(C(F)(F)F)c1)C(=O)Nc1cccc(C(F)(F)C(F)(F)F)c1` (racemic), the T/C in [1] was 99%; in data set [2], 115%; in [3], 109%; in data set [4] it was 111%; in data set [5] it was 38%; in data set [6] it was 22%. In addition, the T/C in data set [7] turned out to be 8%; in data set [8], 97%; in data set [10], 112%; in data set [11], 6%; in data set [12], 104%. Also, in data set [9], the IC50 came out at 3.9 µM. Moreover, the IC70 in data set [9] was determined as 4.68 µM.

Consider `CC(O)(COc1ccc(C(F)(F)C(F)(F)F)cc1)C(=O)Nc1cc(C(F)(F)F)cc(C(F)(F)F)c1` (racemic), for which the T/C in [1] is recorded as 87%; in data set [2], 89%; in data set [3], 109%; in data set [4] it was 93%; in data set [5], 19%; in [6] it was 13%. Further, the T/C in [7] came to 3%; in data set [8], 96%; in data set [10] it was 115%; in data set [11], 2%; in [12], 106%. The IC50 in [9] was found to be 2.7 µM. In data set [9], the IC70 worked out at 3.04 µM.

On to `CC(O)(COc1cccc(S(F)(F)(F)(F)F)c1)C(=O)Nc1cc(C(F)(F)F)cc(C(F)(F)F)c1` (racemic), for which the T/C in [1] is reported as 83%; in [2], 92%; in data set [3], 105%; in data set [4], 83%; in [5] it was 32%; in data set [6], 6%. Also, the T/C was determined as 3% in data set [7]; 98% in [8]; 109% in data set [10]; 1% in data set [11]; 107% in [12]. In addition, in data set [9], the IC50 is 3 µM. In addition, the IC70 in data set [9] was 3.1 µM.

`CC(O)(COc1cc(C(F)(F)F)cc(C(F)(F)F)c1)C(=O)Nc1cccc(S(F)(F)(F)(F)F)c1` (racemic): the T/C in [1] worked out at 74%; in data set [2], 78%; in data set [3], 105%; in data set [4], 67%; in data set [5], 37%; in data set [6], 12%. Also, the T/C in data set [7] came to 5%; in data set [8] it was 76%; in data set [10], 110%; in data set [11], 1%; in [12], 104%. Moreover, the IC50 in data set [9] is 2.8 µM. In addition, the IC70 in [9] is 3 µM.

Usually inhibition stands for the change of the read-out against control, counted positive when it falls. A higher inhibition goes with a strong effect. Usually half-life stands for how long it takes for the measured level to halve. For the molecule `CC(O)(COc1cccc(S(F)(F)(F)(F)F)c1)C(=O)Nc1ccc([N+](=O)[O-])c(C(F)(F)F)c1` (racemic), the T/C in data set [1] is listed as 92 - 95%; in data set [2], 94 - 115%; in data set [3] it was 100 - 106%; in [4] it was 100 - 103%; in [5], 22%; in data set [6], 9 - 16%. For the same molecule, the T/C is on record as 1% in data set [7]; 87 - 113% in data set [8]; 108 - 110% in [10]; -1% in data set [11]; 97 - 104% in data set [12]. 25 µM produced 38.1% inhibition in data set [13]. In data set [14], the microsomal CLint at 3 µM is 3.21 µL/min/mg. Further, the IC50 in [15] was above 25 µM; in [9], 3.3 µM. Further, in data set [16], the fraction unbound at 5 µM was 0.015. Moreover, the half-life at 3 µM in [17] stood at 7.18 h. Also, the IC70 in data set [9] fell in the range of 4.37 to 5.15 µM.

Consider `CC(O)(COc1cc(C(F)(F)F)cc(C(F)(F)F)c1)C(=O)Nc1ccc(S(F)(F)(F)(F)F)cc1` (racemic), for which the T/C in data set [1] came to 100%; in [2], 99%; in data set [3], 99%; in data set [4] it was 93%; in [5], 23%; in [6] it was 15%. Besides, the T/C in [7] came out at 5%; in [8], 99%; in data set [10], 99%; in data set [11], 2%; in [12], 106%. Moreover, in data set [9], the IC50 was found to be 2.3 µM. Also, the IC70 in data set [9] is 2.97 µM.

Take `CC(O)(COc1ccccc1C(F)(F)F)C(=O)Nc1ccc(S(F)(F)(F)(F)F)cc1` (racemic): the T/C in data set [1] is on record as 88 - 94%; in data set [2], 75 - 96%; in data set [3], 99 - 104%; in data set [4] it was 83 - 84%; in data set [5], 11 - 28%; in data set [6], 1 - 20%. Further, the T/C in data set [7] is given as 4%; in [8], 83 - 84%; in data set [10], 100 - 108%; in [11] it was 1%; in data set [12], 101 - 106%. The molecule further displayed an inhibition at 25 µM in data set [13] of 26.3%. Further, in [14], the microsomal CLint at 3 µM was 22 µL/min/mg. Moreover, the results for the IC50 in data set [15] and in data set [9] were above 25 µM and 1.2 µM, respectively. Besides, the fraction unbound at 5 µM in data set [16] is 0.014. In addition, the half-life at 3 µM in data set [17] was found to be 1.05 h.
